Converted amounts (≈) assume the structure as drawn.
Test system: Salmonella typhimurium
Assay: Mutagenic activity in Salmonella typhimurium TA102 at 0.312 to 5 mg/plate measured after incubation of upside down for 48 hrs in presence of liver S9 mixture
Format: toxicity, organism-based
Details: salmonella enterica subsp. enterica serovar typhimurium, s9, 48 h
Summary of the method: (§1)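 Plate incorporation trial (Trial I) with histidine-dependent auxotrophs. Revertant colonies are counted against the concurrent vehicle control. Each dose and each control, including negative, vehicle and positive reference mutagens, run in triplicate plates.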
In the case of `C[C@H]1O[C@@H](n2cc(F)c(NC(=O)Oc3ccc(Cl)cc3)nc2=O)[C@H](O)[C@@H]1O`, the Activity is reported as “Non-toxic”.

Test system: Salmonella typhimurium
Assay: Mutagenic activity in Salmonella typhimurium TA100 at 0.312 to 5 mg/plate measured after incubation of upside down for 48 hrs in absence of liver S9 mixture
Format: toxicity, organism-based
Details: salmonella enterica subsp. enterica serovar typhimurium
Summary of the method: as §1
In the case of `C[C@H]1O[C@@H](n2cc(F)c(NC(=O)Oc3ccc(Cl)cc3)nc2=O)[C@H](O)[C@@H]1O`, the Activity is reported as “Non-toxic”.

Test system: Salmonella typhimurium
Assay: Mutagenic activity in Salmonella typhimurium TA1535 at 0.312 to 5 mg/plate preincubated for 20 mins before addition in absence of liver S9 mixture
Format: toxicity, organism-based
Details: salmonella enterica subsp. enterica serovar typhimurium
Summary of the method: (§2)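 Pre-incubation trial (Trial II) with histidine-dependent auxotrophs. Test solution is pre-incubated with bacterial suspension and S9 mix (10% v/v) or substitution buffer before plating on selective agar. Revertant colonies are counted against the concurrent vehicle control. Triplicate plates per dose and per control (negative, vehicle, positive reference mutagens).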
With `C[C@H]1O[C@@H](n2cc(F)c(NC(=O)Oc3ccc(Cl)cc3)nc2=O)[C@H](O)[C@@H]1O` the Activity was “Non-toxic”.

Test system: MCF7
Assay: Cytotoxicity against human MCF7 cells after 3 days MTT assay
Format: functional, cell-based
Details: MCF7, 72 h
Summary of the method: (§3)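 Cells held as monolayers in DMEM with 10% supplement. Seeded in 96-well plates on day 0 at densities set by doubling time: 1 × 10⁴/mL for HeLa and NCI-69, 2 × 10⁴/mL for MCF-7, 3 × 10⁴/mL for PZ-HPV-7. Five dilutions (10⁻⁸–5 × 10⁻⁶ mol/l), freshly prepared, added for 72 h. Growth read by MTT (succinate dehydrogenase activity); IC50 derived.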
`C[C@H]1O[C@@H](n2cc(F)c(NC(=O)Oc3ccc(Cl)cc3)nc2=O)[C@H](O)[C@@H]1O` gave an IC50 of 100 µg/mL (≈ 250 µM).

Test system: Salmonella typhimurium
Assay: Mutagenic activity in Salmonella typhimurium TA1537 at 0.312 to 5 mg/plate measured after incubation of upside down for 48 hrs in absence of liver S9 mixture
Format: toxicity, organism-based
Details: salmonella enterica subsp. enterica serovar typhimurium
Summary of the method: as §1
With `C[C@H]1O[C@@H](n2cc(F)c(NC(=O)Oc3ccc(Cl)cc3)nc2=O)[C@H](O)[C@@H]1O` the Activity was “Non-toxic”.

Test system: Salmonella typhimurium
Assay: Mutagenic activity in Salmonella typhimurium TA98 at 0.312 to 5 mg/plate preincubated for 20 mins before addition in absence of liver S9 mixture
Format: toxicity, organism-based
Details: salmonella enterica subsp. enterica serovar typhimurium
Summary of the method: as §2
In the case of `C[C@H]1O[C@@H](n2cc(F)c(NC(=O)Oc3ccc(Cl)cc3)nc2=O)[C@H](O)[C@@H]1O`, the Activity is reported as “Non-toxic”.

Test system: Salmonella typhimurium
Assay: Mutagenic activity in Salmonella typhimurium TA102 at 0.312 to 5 mg/plate measured after incubation of upside down for 48 hrs in absence of liver S9 mixture
Format: toxicity, organism-based
Details: salmonella enterica subsp. enterica serovar typhimurium
Summary of the method: as §1
For `C[C@H]1O[C@@H](n2cc(F)c(NC(=O)Oc3ccc(Cl)cc3)nc2=O)[C@H](O)[C@@H]1O`, the Activity was “Non-toxic”.

Test system: Salmonella typhimurium
Assay: Mutagenic activity in Salmonella typhimurium TA100 at 0.312 to 5 mg/plate preincubated for 20 mins before addition in absence of liver S9 mixture
Format: toxicity, organism-based
Details: salmonella enterica subsp. enterica serovar typhimurium
Summary of the method: as §2
With `C[C@H]1O[C@@H](n2cc(F)c(NC(=O)Oc3ccc(Cl)cc3)nc2=O)[C@H](O)[C@@H]1O` the Activity was “Non-toxic”.

Test system: Salmonella typhimurium
Assay: Mutagenic activity in Salmonella typhimurium TA1537 at 0.312 to 5 mg/plate measured after incubation of upside down for 48 hrs in presence of liver S9 mixture
Format: toxicity, organism-based
Details: salmonella enterica subsp. enterica serovar typhimurium, s9, 48 h
Summary of the method: as §1
With `C[C@H]1O[C@@H](n2cc(F)c(NC(=O)Oc3ccc(Cl)cc3)nc2=O)[C@H](O)[C@@H]1O` the Activity was “Non-toxic”.

Test system: Salmonella typhimurium
Assay: Mutagenic activity in Salmonella typhimurium TA1535 at 0.312 to 5 mg/plate preincubated for 20 mins before addition in presence of liver S9 mixture
Format: toxicity, organism-based
Details: salmonella enterica subsp. enterica serovar typhimurium
Summary of the method: as §2
For `C[C@H]1O[C@@H](n2cc(F)c(NC(=O)Oc3ccc(Cl)cc3)nc2=O)[C@H](O)[C@@H]1O`, the Activity was “Non-toxic”.

Test system: Salmonella typhimurium
Assay: Mutagenic activity in Salmonella typhimurium TA1537 at 0.312 to 5 mg/plate preincubated for 20 mins before addition in presence of liver S9 mixture
Format: toxicity, organism-based
Details: salmonella enterica subsp. enterica serovar typhimurium
Summary of the method: as §2
With `C[C@H]1O[C@@H](n2cc(F)c(NC(=O)Oc3ccc(Cl)cc3)nc2=O)[C@H](O)[C@@H]1O` the Activity was “Non-toxic”.

Test system: Salmonella typhimurium
Assay: Mutagenic activity in Salmonella typhimurium TA98 at 0.312 to 5 mg/plate measured after incubation of upside down for 48 hrs in absence of liver S9 mixture
Format: toxicity, organism-based
Details: salmonella enterica subsp. enterica serovar typhimurium
Summary of the method: as §1
With `C[C@H]1O[C@@H](n2cc(F)c(NC(=O)Oc3ccc(Cl)cc3)nc2=O)[C@H](O)[C@@H]1O` the Activity was “Non-toxic”.

Test system: not listed separately
Assay: Cytotoxicity against human PZ-HPV-7 cells after 3 days MTT assay
Format: functional, cell-based
Details: 72 h
Summary of the method: as §3
Molecule `C[C@H]1O[C@@H](n2cc(F)c(NC(=O)Oc3ccc(Cl)cc3)nc2=O)[C@H](O)[C@@H]1O` has an IC50 of 70 µg/mL (≈ 175 µM).

Test system: Salmonella typhimurium
Assay: Mutagenic activity in Salmonella typhimurium TA1537 at 0.312 to 5 mg/plate preincubated for 20 mins before addition in absence of liver S9 mixture
Format: toxicity, organism-based
Details: salmonella enterica subsp. enterica serovar typhimurium
Summary of the method: as §2
In the case of `C[C@H]1O[C@@H](n2cc(F)c(NC(=O)Oc3ccc(Cl)cc3)nc2=O)[C@H](O)[C@@H]1O`, the Activity is reported as “Non-toxic”.

Test system: Salmonella typhimurium
Assay: Mutagenic activity in Salmonella typhimurium TA102 at 0.312 to 5 mg/plate preincubated for 20 mins before addition in presence of liver S9 mixture
Format: toxicity, organism-based
Details: salmonella enterica subsp. enterica serovar typhimurium
Summary of the method: as §2
For `C[C@H]1O[C@@H](n2cc(F)c(NC(=O)Oc3ccc(Cl)cc3)nc2=O)[C@H](O)[C@@H]1O`, the Activity was “Non-toxic”.

Test system: Salmonella typhimurium
Assay: Mutagenic activity in Salmonella typhimurium TA102 at 0.312 to 5 mg/plate preincubated for 20 mins before addition in absence of liver S9 mixture
Format: toxicity, organism-based
Details: salmonella enterica subsp. enterica serovar typhimurium
Summary of the method: as §2
For `C[C@H]1O[C@@H](n2cc(F)c(NC(=O)Oc3ccc(Cl)cc3)nc2=O)[C@H](O)[C@@H]1O`, the Activity was “Non-toxic”.

Test system: HeLa
Assay: Cytotoxicity against human HeLa cells after 3 days MTT assay
Format: functional, cell-based
Details: 72 h
Summary of the method: as §3
In the case of `C[C@H]1O[C@@H](n2cc(F)c(NC(=O)Oc3ccc(Cl)cc3)nc2=O)[C@H](O)[C@@H]1O`, the IC50 is reported as 0.03 µg/mL (≈ 0.075 µM).

Test system: Salmonella typhimurium
Assay: Mutagenic activity in Salmonella typhimurium TA1535 at 0.312 to 5 mg/plate measured after incubation of upside down for 48 hrs in presence of liver S9 mixture
Format: toxicity, organism-based
Details: salmonella enterica subsp. enterica serovar typhimurium, s9, 48 h
Summary of the method: as §1
In the case of `C[C@H]1O[C@@H](n2cc(F)c(NC(=O)Oc3ccc(Cl)cc3)nc2=O)[C@H](O)[C@@H]1O`, the Activity is reported as “Non-toxic”.

Test system: Salmonella typhimurium
Assay: Mutagenic activity in Salmonella typhimurium TA98 at 0.312 to 5 mg/plate measured after incubation of upside down for 48 hrs in presence of liver S9 mixture
Format: toxicity, organism-based
Details: salmonella enterica subsp. enterica serovar typhimurium, s9, 48 h
Summary of the method: as §1
For `C[C@H]1O[C@@H](n2cc(F)c(NC(=O)Oc3ccc(Cl)cc3)nc2=O)[C@H](O)[C@@H]1O`, the Activity was “Non-toxic”.

Test system: Salmonella typhimurium
Assay: Mutagenic activity in Salmonella typhimurium TA98 at 0.312 to 5 mg/plate preincubated for 20 mins before addition in presence of liver S9 mixture
Format: toxicity, organism-based
Details: salmonella enterica subsp. enterica serovar typhimurium
Summary of the method: as §2
With `C[C@H]1O[C@@H](n2cc(F)c(NC(=O)Oc3ccc(Cl)cc3)nc2=O)[C@H](O)[C@@H]1O` the Activity was “Non-toxic”.

Test system: Salmonella typhimurium
Assay: Mutagenic activity in Salmonella typhimurium TA100 at 0.312 to 5 mg/plate preincubated for 20 mins before addition in presence of liver S9 mixture
Format: toxicity, organism-based
Details: salmonella enterica subsp. enterica serovar typhimurium
Summary of the method: as §2
With `C[C@H]1O[C@@H](n2cc(F)c(NC(=O)Oc3ccc(Cl)cc3)nc2=O)[C@H](O)[C@@H]1O` the Activity was “Non-toxic”.

Test system: Salmonella typhimurium
Assay: Mutagenic activity in Salmonella typhimurium TA100 at 0.312 to 5 mg/plate measured after incubation of upside down for 48 hrs in presence of liver S9 mixture
Format: toxicity, organism-based
Details: salmonella enterica subsp. enterica serovar typhimurium, s9, 48 h
Summary of the method: as §1
In the case of `C[C@H]1O[C@@H](n2cc(F)c(NC(=O)Oc3ccc(Cl)cc3)nc2=O)[C@H](O)[C@@H]1O`, the Activity is reported as “Non-toxic”.

Test system: NCI-H69
Assay: Cytotoxicity against human NCI-H69 cells after 3 days MTT assay
Format: functional, cell-based
Details: NCI-H69, 72 h
Summary of the method: as §3
`C[C@H]1O[C@@H](n2cc(F)c(NC(=O)Oc3ccc(Cl)cc3)nc2=O)[C@H](O)[C@@H]1O` showed an IC50 of 90 µg/mL (≈ 225 µM).

Test system: Salmonella typhimurium
Assay: Mutagenic activity in Salmonella typhimurium TA1535 at 0.312 to 5 mg/plate measured after incubation of upside down for 48 hrs in absence of liver S9 mixture
Format: toxicity, organism-based
Details: salmonella enterica subsp. enterica serovar typhimurium
Summary of the method: as §1
With `C[C@H]1O[C@@H](n2cc(F)c(NC(=O)Oc3ccc(Cl)cc3)nc2=O)[C@H](O)[C@@H]1O` the Activity was “Non-toxic”.

Source: ChEMBL document CHEMBL2040809, “Synthesis and biological activity evaluation of cytidine-5'-deoxy-5-fluoro-N-[(alkoxy/aryloxy)] carbonyl-cyclic 2',3'-carbonates” (Eur J Med Chem, 2012)
